From ChEMBL document CHEMBL1124364, “3-Sulfonyl-1-carba-1-dethiacephems” (1989)
Values after ≈ are worked out from the molar mass of the structure shown.

Experiments:
Assay type in all cases: functional
Haemophilus influenzae = assay: Minimum inhibitory concentration against Haemophilus influenzae (C.L.); conditions: Haemophilus influenzae; read-out: MIC
Summary of the method: (§1)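 Agar dilution: compounds diluted in 0.1 M phosphate buffer pH 7.0 and incorporated into Mueller-Hinton agar with 1% Bacto-Supplement C at 50 °C. Fresh overnight cultures diluted to about 1×10^4 cells/µL; 1 µL spotted on plates. Incubated overnight at 35 °C in ambient air. MIC taken as the lowest concentration preventing visible growth.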

Escherichia coli [1] = assay: Minimum inhibitory concentration against Escherichia coli (EC14); conditions: Escherichia coli; read-out: MIC; summary of the method: as §1
Providencia rettgeri = assay: Minimum inhibitory concentration against Proteus rettgeri (C24); conditions: Providencia rettgeri; read-out: MIC; summary of the method: as §1
[2] = system: Staphylococcus epidermidis; assay: Minimum inhibitory concentration against Staphylococcus epidermidis (222); conditions: Staphylococcus epidermidis; read-out: MIC; summary of the method: as §1
Enterobacter cloacae [3] = assay: Minimum inhibitory concentration against Enterobacter cloacae (265A beta-lactamase containing); conditions: Enterobacter cloacae; read-out: MIC; summary of the method: as §1
Klebsiella [4] = assay: Minimum inhibitory concentration against Klebsiella (KAE beta-lactamase containing); conditions: Klebsiella; read-out: MIC; summary of the method: as §1
Pseudomonas aeruginosa = assay: Minimum inhibitory concentration against Pseudomonas aeruginosa (X528); conditions: Pseudomonas aeruginosa; read-out: MIC; summary of the method: as §1
Klebsiella [5] = assay: Minimum inhibitory concentration against Klebsiella (X26); conditions: Klebsiella; read-out: MIC; summary of the method: as §1
Streptococcus pyogenes = assay: Minimum inhibitory concentration against Streptococcus pyogenes (C203); conditions: Streptococcus pyogenes; read-out: MIC; summary of the method: as §1
Morganella morganii = assay: Minimum inhibitory concentration against Proteus morganii (PR 15); conditions: Morganella morganii; read-out: MIC; summary of the method: as §1
Enterobacter cloacae [6] = assay: Minimum inhibitory concentration against Enterobacter cloacae (EB5); conditions: Enterobacter cloacae; read-out: MIC; summary of the method: as §1
Escherichia coli [7] = assay: Minimum inhibitory concentration against Escherichia coli (TEM beta-lactamase containing); conditions: Escherichia coli; read-out: MIC; summary of the method: as §1
Streptococcus pneumoniae = assay: Minimum inhibitory concentration against Streptococcus pneumoniae (PARK); conditions: Streptococcus pneumoniae; read-out: MIC; summary of the method: as §1
Salmonella = assay: Minimum inhibitory concentration against Salmonella (X514); conditions: Salmonella; read-out: MIC; summary of the method: as §1
Staphylococcus aureus = assay: Minimum inhibitory concentration against Staphylococcus aureus (X1.1); conditions: Staphylococcus aureus; read-out: MIC; summary of the method: as §1

Row | SMILES | MIC (Haemophilus influenzae) [µg/mL] | MIC (Escherichia coli [1]) [µg/mL] | MIC (Providencia rettgeri) [µg/mL] | MIC [2] [µg/mL] | MIC (Enterobacter cloacae [3]) [µg/mL] | MIC (Klebsiella [4]) [µg/mL] | MIC (Pseudomonas aeruginosa) [µg/mL] | MIC (Klebsiella [5]) [µg/mL] | MIC (Streptococcus pyogenes) [µg/mL] | MIC (Morganella morganii) [µg/mL] | MIC (Enterobacter cloacae [6]) [µg/mL] | MIC (Escherichia coli [7]) [µg/mL] | MIC (Streptococcus pneumoniae) [µg/mL] | MIC (Salmonella) [µg/mL] | MIC (Staphylococcus aureus) [µg/mL]
1 | CO/N=C(/C(=O)N[C@@H]1C(=O)N2C(C(=O)O)=C(S(=O)(=O)C(C)C)CC[C@H]12)c1csc(N)n1 | 0.5 (≈ 1.06 µM) | 0.25 (≈ 0.53 µM) | 0.25 (≈ 0.53 µM) | 16 (≈ 33.9 µM) | > 128 | > 128 | > 128 | 0.125 (≈ 0.265 µM) | 2 (≈ 4.24 µM) | 4 (≈ 8.48 µM) | 1 (≈ 2.12 µM) | 1 (≈ 2.12 µM) | 0.06 (≈ 0.127 µM) | 0.06 (≈ 0.127 µM) | 8 (≈ 17 µM)
2 | CO/N=C(/C(=O)N[C@@H]1C(=O)N2C(C(=O)O)=C(S(=O)(=O)C3CC3)CC[C@H]12)c1csc(N)n1 | 0.25 (≈ 0.532 µM) | 0.06 (≈ 0.128 µM) | 1 (≈ 2.13 µM) | 8 (≈ 17 µM) | > 128 | > 128 | > 128 | 0.06 (≈ 0.128 µM) | 0.015 (≈ 0.0319 µM) | 2 (≈ 4.26 µM) | 0.5 (≈ 1.06 µM) | 0.5 (≈ 1.06 µM) | 0.03 (≈ 0.0639 µM) | 0.125 (≈ 0.266 µM) | 4 (≈ 8.52 µM)
3 | CCCS(=O)(=O)C1=C(C(=O)O)N2C(=O)[C@@H](NC(=O)/C(=N/OC)c3csc(N)n3)[C@H]2CC1 | 0.25 (≈ 0.53 µM) | 0.125 (≈ 0.265 µM) | 4 (≈ 8.48 µM) | 8 (≈ 17 µM) | > 128 | > 128 | > 128 | 0.125 (≈ 0.265 µM) | 0.03 (≈ 0.0636 µM) | 2 (≈ 4.24 µM) | 1 (≈ 2.12 µM) | 1 (≈ 2.12 µM) | 0.03 (≈ 0.0636 µM) | 0.125 (≈ 0.265 µM) | 8 (≈ 17 µM)
4 | CO/N=C(/C(=O)N[C@@H]1C(=O)N2C(C(=O)O)=C(S(=O)(=O)c3ccccc3)CC[C@H]12)c1csc(N)n1 | 0.25 (≈ 0.495 µM) | 2 (≈ 3.96 µM) | 1 (≈ 1.98 µM) | 16 (≈ 31.6 µM) | > 128 | > 128 | > 128 | 1 (≈ 1.98 µM) | 1 (≈ 1.98 µM) | > 128 | 8 (≈ 15.8 µM) | 8 (≈ 15.8 µM) | 0.06 (≈ 0.119 µM) | 0.25 (≈ 0.495 µM) | 8 (≈ 15.8 µM)
5 | CO/N=C(/C(=O)N[C@@H]1C(=O)N2C(C(=O)O)=C(S(=O)(=O)c3c(C)noc3C)CC[C@H]12)c1csc(N)n1 | 0.25 (≈ 0.477 µM) | 2 (≈ 3.81 µM) | 16 (≈ 30.5 µM) | 8 (≈ 15.3 µM) | > 128 | > 128 | > 128 | 1 (≈ 1.91 µM) | 0.03 (≈ 0.0572 µM) | 2 (≈ 3.81 µM) | 8 (≈ 15.3 µM) | 8 (≈ 15.3 µM) | 0.03 (≈ 0.0572 µM) | 4 (≈ 7.63 µM) | 4 (≈ 7.63 µM)
6 | CCS(=O)(=O)C1=C(C(=O)O)N2C(=O)[C@@H](NC(=O)/C(=N/OC)c3csc(N)n3)[C@H]2CC1 | 0.25 (≈ 0.546 µM) | 0.06 (≈ 0.131 µM) | 0.125 (≈ 0.273 µM) | 16 (≈ 35 µM) | > 128 | > 128 | > 128 | 0.06 (≈ 0.131 µM) | 0.03 (≈ 0.0656 µM) | 2 (≈ 4.37 µM) | 1 (≈ 2.19 µM) |  | 0.03 (≈ 0.0656 µM) | 0.06 (≈ 0.131 µM) | 8 (≈ 17.5 µM)
